Laboratory results taken from ChEMBL document CHEMBL4196141, “Improved Antibacterial Activity of the Marine Peptide N6 against Intracellular Salmonella Typhimurium by Conjugating with the Cell-Penetrating Peptide Tat11 via a Cleavable Linker” (J Med Chem, 2018).

Experiments:
[1] = Drug internalization in mouse RAW264.7 using FITC-labeled compound at 2 uM pre-incubated for 1 hr with tubulin polymerization inhibitor nocodazole followed by compound addition and subsequent incubation for 2 hrs by flow cytometry; format: ADME, cell-based; conditions: raw264.7, 2 h
Method in brief: (§1)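 RAW264.7 cells were pretreated 1 h at 37 °C with 3 mM amiloride, 20 µM nocodazole, 6 µg/mL chlorpromazine or 5 mM MβCD. FITC-labeled peptide was then added for 2 h at 37 °C. Extracellular fluorescence was quenched with 0.4% Trypan blue and intracellular fluorescence read by flow cytometry against an untreated control.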

[2] = Drug internalization in mouse RAW264.7 using FITC-labeled compound at 2 uM pre-incubated for 1 hr with macropinocytosis inhibitor amiloride followed by compound addition and subsequent incubation for 2 hrs by flow cytometry; format: ADME, cell-based; conditions: raw264.7, 2 h; method in brief: as §1
[3] = Drug internalization in mouse RAW264.7 using FITC-labeled compound at 2 uM pre-incubated for 1 hr with clathrin-mediated endocytosis inhibitor chlorpromazine followed by compound addition and subsequent incubation for 2 hrs by flow cytometry; format: ADME, cell-based; conditions: raw264.7, 2 h; method in brief: as §1
[4] = Drug localisation in cytosol of mouse RAW264.7 using FITC-labeled compound at 5 uM incubated for 2 hrs by confocal microscopy; format: ADME, cell-based
Method in brief: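 RAW264.7 cells were plated for 18 h at 37 °C, then given 5 µM FITC or FITC-labeled peptide for 2 h. Nuclei were stained with Hoechst 33342 and membranes with FM 4-64 (each 5 µg/mL) for 30 min at 37 °C. Cells were PBS-washed and imaged by confocal fluorescence microscopy.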

[5] = Drug internalization in mouse RAW264.7 using FITC-labeled compound at 2 uM incubated for 2 hrs at 4 degC by flow cytometry; format: ADME, cell-based; conditions: raw264.7, 2 h
[6] = Drug internalization in mouse RAW264.7 using FITC-labeled compound at 2 uM pre-incubated for 1 hr with lipid rafts disruptor methyl-beta-cyclodextrin followed by compound addition and subsequent incubation for 2 hrs by flow cytometry; format: ADME, cell-based; conditions: raw264.7, 2 h; method in brief: as §1
Salmonella typhimurium [7] = assay: Antibacterial activity against Salmonella typhimurium ATCC 14028 incubated for 16 to 18 hrs at pH 7.2 by broth microdilution method; format: functional, Salmonella enterica subsp. enterica serovar Typhimurium; conditions: Salmonella enterica
Method in brief: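 Broth microdilution in MH broth. S. Typhimurium ATCC14028 was grown overnight at 37 °C to semi-log phase, pelleted, and diluted to OD600 0.01; final inoculum was 5 × 10^5 CFU/mL. Plates were incubated 16–18 h at 37 °C. MIC is the lowest peptide concentration with no visible growth. Data are in duplicate from at least two independent experiments.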

Salmonella typhimurium [8] = assay: Antibacterial activity against Salmonella typhimurium ATCC 14028 infected in ICR mouse model of peritonitis assessed as mouse survival at 1 umol/kg, ip dosed at 0.5 and 8 hrs post infection and measured daily for 7 days

SMILES	Drug uptake [1]	Drug uptake [2]	Drug uptake [3]	Drug uptake [4]	Drug uptake [5]	Drug uptake [6]	MIC (Salmonella typhimurium [7])	Activity (Salmonella typhimurium [8])
N=C(N)NCCC[C@H](NC(=O)[C@H](CCCNC(=N)N)NC(=O)[C@H](CCCNC(=N)N)NC(=O)[C@H](CCC(N)=O)NC(=O)[C@H](CCCNC(=N)N)NC(=O)[C@H](CCCNC(=N)N)NC(=O)[C@H](CCCCN)NC(=O)[C@H](CCCCN)NC(=O)[C@H](CCCNC(=N)N)NC(=O)CNC(=O)[C@@H](N)Cc1ccc(O)cc1)C(=O)O	Active	Not Active	Not Active	Active	Not Active	Not Active	> 82.1 µM	
O=C(O)c1cn(C2CC2)c2cc(N3CCNCC3)c(F)cc2c1=O [CIPROFLOXACIN]								100%
